Only some compounds are listed: those with a hit (about 3.8% of all), similar ones and a draw of the others.
KCNK9 block – human KCNK9 channel inhibition. Q9NPC2. B-score at 10 µM. HEK293 KCNK9, FluxOR thallium flux fluorescence; hits give low values. AID 488922. 1.2% of 310,000 active;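 active means ratio B-score over 3 SD below the library mean, with starting fluorescence within 5 SD of its mean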;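 further: negative B-score means less thallium flux so channel inhibition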
KCNQ1 inh – blocks the human KCNQ1 potassium channel | P51787 | CHO-K1 KCNQ1, FluxOR thallium flux fluorescence; hits give high values | B-score at 10 µM | 1.3% of 310,000 active | AID 2642;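 active means compounds whose thallium flux B-score, printed positive for inhibition, exceeds three library SD while starting fluorescence stays within three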;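 further: channel opened by potassium depolarization with thallium stimulus after 20 min compound exposure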
KCNQ1 act – human KCNQ1 channel potentiation or activation; P51787; CHO-K1 KCNQ1, thallium flux FluxOR fluorescence; hits give high values; B-score at 10 µM; 0.35% of 310,000 active; AID 2648;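 active means fluorescence ratio B-score, a plate-corrected score, at least three library SD, with initial intensity B-score within 5 SD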
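Assay system: CHO-K1 cells stably expressing KCNQ1. Medium: assay buffer for compound exposure, DMSO matched across wells. Timing: 37 °C overnight plating, 90-min dark dye load, 20-min compound pretreatment. Signal: kinetic FluxOR fluorescence, 10 s baseline plus 110 s post-stimulus.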
hERG rescue – shields human hERG channel from block by proarrhythmic agents; CHO-hERG, FluxOR thallium flux, dofetilide IC70 present; activation (rescue from dofetilide block), less the hit threshold, % at 10 µM; 0.51% of 310,000 active; AID 1511;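 active means activation above the mean of controls blocked by dofetilide plus 5 SD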;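 further: thallium influx through hERG after potassium depolarization seen as dye fluorescence rise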
Kir21 inh – inhibitors of mouse Kir2.1 inward-rectifier potassium channel | HEK293-Kir2.1, FluxOR thallium flux fluorescence; hits give low values | B-score at 10 µM | AID 1672 | P35561 | 0.85% of 310,000 active;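 active means fluorescence ratio B-score at or below minus 3 SD of library scores, with starting-brightness B-score within 2 SD, cut at about -4.2 in these data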;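 further: channel flux triggered by added potassium and thallium sulfate stimulus; B-score of peak minus minimum fluorescence over baseline after thallium stimulus; more negative B-score means stronger Kir2.1 block with less thallium influx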
Target sequence (P35561 whole entry, looked up): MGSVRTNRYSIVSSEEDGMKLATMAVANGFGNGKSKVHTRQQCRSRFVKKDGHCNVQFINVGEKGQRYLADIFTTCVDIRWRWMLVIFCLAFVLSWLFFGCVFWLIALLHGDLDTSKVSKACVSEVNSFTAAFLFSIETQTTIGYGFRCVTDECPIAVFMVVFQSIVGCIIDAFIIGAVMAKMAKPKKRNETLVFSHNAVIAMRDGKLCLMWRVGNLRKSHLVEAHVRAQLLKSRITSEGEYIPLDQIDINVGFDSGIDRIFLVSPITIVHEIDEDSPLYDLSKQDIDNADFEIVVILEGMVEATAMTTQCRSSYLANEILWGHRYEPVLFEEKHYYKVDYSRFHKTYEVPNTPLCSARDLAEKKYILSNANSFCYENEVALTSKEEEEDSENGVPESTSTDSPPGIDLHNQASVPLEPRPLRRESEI
KCNK3 block – human KCNK3 channel inhibition, primary screen; AID 602410; B-score at 10 µM; 0.84% of 340,000 active; O14649; CHO-KCNK3 thallium flux, FluxOR fluorescence; hits give low values;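 active means B-score under library mean minus 4 SD, starting fluorescence ratio at most library mean plus 5 SD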;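 further: more negative B-score means stronger inhibition of thallium flux through KCNK3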
KCNK3 inh conf – human KCNK3 channel inhibition, confirmation assay. shares compounds with KCNK3 block. CHO-KCNK3 thallium flux, FluxOR fluorescence; 0% buffer, 100% carvedilol maximal block. ratio percent of control, % at 10 µM. 99% of 2,400 active;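 active means ratio percent of control, averaged over triplicates, above buffer control mean plus 5 SD, cut at about 64% in these data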;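 further: ratio is the fluorescence rise from min to max over baseline after thallium stimulus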
KCNK3 uninduced – counter-screen for KCNK3 inhibitors: effect in non-induced cells; 40% of 2,400 active; thallium flux ratio (lower = more inhibition) at 10 µM; non-induced KCNK3 parental cells, FluxOR thallium flux; hits give low values; shares compounds with KCNK3 block;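 active means thallium flux ratio, averaged over three wells, more than 5 SD below the buffer control mean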;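 further: host cells are CHO cells without KCNK3 induction; ratio is peak minus trough fluorescence over baseline then normalized to buffer controls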
* = called active by the depositor; i = inactive; / = not tested or not shown.

SMILES | KCNK9 block | KCNQ1 inh | KCNQ1 act | hERG rescue | Kir21 inh | KCNK3 block | KCNK3 inh conf | KCNK3 uninduced
O=c1c2cn[nH]c2nc(SCc2c(F)cccc2F)n1-c1ccc(Cl)cc1 | i | i | i | -22 | -0.39 | -9.3* | 129* | 0.15*
CCC(C)NC(=O)Cn1cnc2sc(C)c(S(=O)(=O)N3CCCCC3)c2c1=O (stereo not drawn) | i | i | i | -6 | -2.1 | i | / | /
Cc1cc(Cl)ccc1NC(=S)NCc1ccccc1 | i | i | i | -1 | 0.3 | -9.5* | 87* | i
Cc1nc2c(ccc3nc(NC(=O)Cc4cccc5ccccc45)sc32)s1 | i | i | i | -8 | 0.01 | i | / | /
Cc1cc(C)nc(N(C#N)Cc2cccc3ccccc23)n1 | i | i | i | -6 | -1.1 | -9.2* | 74* | i
COCCCNCCCOc1ccc(Cl)cc1Br | i | i | i | -21 | -1.6 | i | / | /
COc1cc(/C=C/C(=O)Nc2ccc(S(=O)(=O)Nc3ncccn3)cc2)ccc1OCC#N | / | / | / | / | / | i | / | /
CN(CCOc1ccc(Cl)cc1)C(=O)c1cc(-c2ccco2)nc2ccccc12 | i | i | i | -32 | 0.85 | -10* | 117* | 0.13*
CCCOc1ccc(C2NC(=S)NC(C)=C2C(=O)c2ccccc2)cc1OC (stereo not drawn) | i | i | i | -11 | -0.05 | -9.8* | 97* | i
O=C(CNc1ccc(Br)cc1)c1ccc(Br)s1 | i | i | i | -10 | -1.1 | i | / | /
CC(=O)c1cccc(NC(=O)COc2ccc3oc(=O)cc(C)c3c2)c1 | i | i | i | -18 | 2.1 | i | / | /
COC(=O)c1cccc(NC(=O)CC2C(=O)NCCN2C(=O)Nc2cc(C)cc(C)c2)c1 (stereo not drawn) | i | i | i | -16 | 0.05 | -9.2* | 119* | 0.14*
COc1ccc(C(=O)COC(=O)c2sc(C)nc2C)cc1F | / | / | / | / | / | i | / | /
COc1ccc(OC)c(-c2csc(NC(=O)Cc3ccccc3F)n2)c1 | -6.7* | i | i | -7 | -1.5 | i | 98* | i
CCOC(=O)N1C/C(=C\c2ccccc2)C(=O)/C(=C/c2ccccc2)C1 | i | 10* | i | -13 | 0.22 | -10* | 113* | i
O=C(NCc1cccnc1)c1cccc(OC2CCN(Cc3ccc(CO)o3)CC2)c1 | i | i | i | -12 | -0.82 | i | / | /
Cc1ccc(C)c(NS(=O)(=O)c2cc(C(=O)NCCSC3CCCCC3)ccc2C)c1 | -7.9* | i | i | -5 | -0.93 | -10* | 110* | i
CCN(CC)C(=O)Oc1nnc(SC(C)C)n1-c1ccc(Cl)cc1 | i | i | i | -10 | -1.1 | -9.6* | 86* | i
COc1cc(C(=O)NCC(=O)N/N=C/c2ccc(-c3ccc([N+](=O)[O-])cc3)o2)cc(OC)c1OC | i | i | i | -14 | -0.88 | -10* | 95* | i
O=C(CN1CCN(C(=O)c2cccc(S(=O)(=O)N3CCCC3)c2)CC1)Nc1ccc(F)cc1 | / | / | / | / | / | i | / | /
Cc1ccc(-c2cc(-c3ccc(C)o3)nc(N)c2C#N)cc1 | i | i | i | -11 | 0.79 | -11* | 101* | i
COc1cccc(NC(=O)COC(=O)C2CC3CCCC(C2)C3=O)c1 (stereo not drawn) | / | / | / | / | / | i | / | /
Fc1ccccc1/C=C1\CCCC2=C1NC(=S)NC2c1ccccc1F (stereo not drawn) | i | i | i | -6 | 0.39 | -9* | 101* | i
Cc1c(N2CCCC2)cc2c(c1NC(=O)c1ccccc1Cl)C(C)(C)CC2(C)C | i | i | i | -9 | 0.81 | -9.3* | 114* | 0.13*
CN(CC(=O)Nc1ccccc1C(F)(F)F)C(=O)CN1C(=O)C2CCCCC2C1=O (stereo not drawn) | i | i | i | 0 | 1.7 | i | / | /
SMILES | KCNK9 block | KCNQ1 inh | KCNQ1 act | hERG rescue | Kir21 inh | KCNK3 block | KCNK3 inh conf | KCNK3 uninduced
COc1ccc(C(=O)Nc2nnc(S(=O)(=O)N(C)Cc3ccc(F)cc3)s2)cc1OC | i | i | i | -6 | -0.96 | i | / | /
CS(=O)(=O)N1CCC(C(=O)Nc2cccc(Cl)c2Cl)CC1 | i | i | i | -12 | -0.29 | i | / | /
COc1ccccc1NC(=O)C1CC(C)OC1=O (stereo not drawn) | i | i | i | -10 | -0.88 | i | / | /
Cc1nc(N2CCN(c3ccccn3)CC2)c2c(C)c(C(=O)N3CCN(c4cccc(Cl)c4)CC3)sc2n1 | i | i | i | -25 | -0.01 | -9.4* | 97* | i
COc1ccc(CCNC(=O)CSc2nc(=O)n3cc(C)ccc3n2)cc1OC | i | i | i | -15 | 0.11 | i | / | /
CC(C)Nc1cc(C(C)(C)C)nc2c(-c3ccccc3)cnn12 | i | i | i | -13 | -0.54 | -10* | 82* | 0.14*
CCOc1ccc(NC(=S)N(CCc2c(C)[nH]c3ccc(C)cc23)Cc2cccnc2)cc1 | i | i | i | -8 | 0.1 | -9.9* | 92* | 0.14*
O=C(Cc1cccc(NC(=O)C2CCCN(C(=O)CCc3ccccc3)C2)c1)Nc1cccc(C(=O)N2CCCCC2)c1 (stereo not drawn) | / | / | / | / | / | i | / | /
O=C(CO/N=C/c1cccc([N+](=O)[O-])c1)Nc1ccc2ccccc2c1 | i | i | i | 3 | -0.8 | -9.2* | 98* | i
O=C(Nc1cccc(NC(=O)c2ccccc2)n1)c1ccccc1 | i | i | i | -5 | 1.3 | -10* | 97* | i
CN(c1ccccc1)S(=O)(=O)c1cccc(NC(=O)c2cc(=O)c3ccccc3o2)c1 | i | i | i | -8 | -0.23 | -10* | 137* | i
CC(=O)Nc1ccc(Oc2cc(C#N)c(C#N)cc2N2CCCCCC2)cc1 | / | / | / | / | / | -13* | 120* | i
CCOC(=O)C1=C(C)OC(N)=C(C#N)C1c1cc(OC)c2c(c1)OCO2 (stereo not drawn) | i | i | i | -10 | -1.4 | -9.7* | 94* | i
O=C(Nc1nc(-c2ccccc2)cs1)NC1CCCCC1 | i | i | i | -11 | 0.1 | i | / | /
Cc1ccc(C)n1-n1c(C)nc2scc(-c3ccccc3)c2c1=O | i | i | i | -3 | -1 | i | / | /
COc1ccc(NC2c3ccccc3C(=O)N2c2ccccn2)cc1Cl (stereo not drawn) | -7.5* | i | i | -8 | 1.8 | -11* | 112* | i
